# Test results published in ChEMBL document CHEMBL1127567, “Retro-binding tripeptide thrombin active-site inhibitors: discovery, synthesis, and molecular modeling” (J Med Chem, 1994).
# Square brackets hold non-standard residues; d marks the D form. Peptide text beside a SMILES is read from it. Phe(ol) = N[C@H](CO)Cc1ccccc1; Ahp = NCCCCCCC(=O)O; Ahx = NCCCCCC(=O)O; Ava = NCCCCC(=O)O; GABA = NCCCC(=O)O
# Columns and labels:
# Coagulation factor X = Coagulation factor X (Homo sapiens, UniProt P00742); assay: In vitro activity against Factor Xa was determined
# Sequence of Coagulation factor X (P00742 41-179 limits assumed): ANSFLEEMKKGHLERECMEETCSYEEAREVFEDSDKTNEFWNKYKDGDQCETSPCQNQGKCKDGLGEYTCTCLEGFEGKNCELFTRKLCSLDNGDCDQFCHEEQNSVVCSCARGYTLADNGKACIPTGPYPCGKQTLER
# Sequence of Coagulation factor X (P00742 235-488 limits assumed): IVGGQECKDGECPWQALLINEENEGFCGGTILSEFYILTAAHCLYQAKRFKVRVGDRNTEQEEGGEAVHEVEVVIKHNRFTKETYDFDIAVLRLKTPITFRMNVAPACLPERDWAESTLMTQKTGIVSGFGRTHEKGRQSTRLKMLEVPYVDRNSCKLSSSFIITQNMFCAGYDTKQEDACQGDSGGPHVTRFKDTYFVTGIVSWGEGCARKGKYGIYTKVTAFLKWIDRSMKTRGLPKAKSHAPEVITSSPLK
# Plasminogen [1] = molecular target: T1, Plasminogen (Homo sapiens, UniProt P00747); assay: In vitro activity against plasmin was determined
# T1 sequence (P00747 97-580 limits assumed): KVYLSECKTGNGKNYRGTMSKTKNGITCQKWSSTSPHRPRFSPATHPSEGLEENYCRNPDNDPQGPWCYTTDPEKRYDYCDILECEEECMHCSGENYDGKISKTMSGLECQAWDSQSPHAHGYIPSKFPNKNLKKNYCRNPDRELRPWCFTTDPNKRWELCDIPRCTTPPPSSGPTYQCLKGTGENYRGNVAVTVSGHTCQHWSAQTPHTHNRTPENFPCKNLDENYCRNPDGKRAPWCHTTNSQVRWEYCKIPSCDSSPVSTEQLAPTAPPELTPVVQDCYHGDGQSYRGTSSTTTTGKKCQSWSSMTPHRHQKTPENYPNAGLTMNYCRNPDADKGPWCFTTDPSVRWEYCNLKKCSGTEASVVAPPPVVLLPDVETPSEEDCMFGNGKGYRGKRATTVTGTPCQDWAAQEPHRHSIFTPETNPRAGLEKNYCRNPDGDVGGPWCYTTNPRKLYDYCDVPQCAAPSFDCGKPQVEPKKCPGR
# T1 sequence (P00747 581-810 limits assumed): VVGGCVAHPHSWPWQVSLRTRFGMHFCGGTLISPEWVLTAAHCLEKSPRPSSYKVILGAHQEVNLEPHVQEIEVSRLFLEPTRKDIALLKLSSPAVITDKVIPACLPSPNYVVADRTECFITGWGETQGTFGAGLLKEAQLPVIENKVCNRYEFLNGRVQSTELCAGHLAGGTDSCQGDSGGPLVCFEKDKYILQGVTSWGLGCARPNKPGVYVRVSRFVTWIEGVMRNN
# Prothrombin [2] = molecular target: T2, Prothrombin (Homo sapiens, UniProt P00734); assay: In vitro activity against thrombin with 10 uM substrate s-2238 (D-Phe-Pip-Arg-pNA)
# Serine protease 1 = Serine protease 1 (Homo sapiens, UniProt P07477); assay: In vitro activity against trypsin was determined
# Sequence of Serine protease 1 (P07477 whole entry): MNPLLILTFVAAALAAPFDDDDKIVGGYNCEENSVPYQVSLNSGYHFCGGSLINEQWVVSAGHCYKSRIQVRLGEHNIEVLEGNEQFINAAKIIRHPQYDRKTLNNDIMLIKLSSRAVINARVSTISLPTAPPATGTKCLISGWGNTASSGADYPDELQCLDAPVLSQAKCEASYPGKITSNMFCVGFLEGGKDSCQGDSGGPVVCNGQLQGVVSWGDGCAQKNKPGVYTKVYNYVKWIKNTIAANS
# Prothrombin [3] = molecular target: T2, Prothrombin; assay: In vitro activity against thrombin was determined
# Plasminogen [4] = molecular target: T1, Plasminogen; assay: In vitro activity against […] was determined
# Prothrombin [5] = molecular target: T2, Prothrombin; assay: In vitro activity against thrombin was determined, using a 10 uM substrate s-2238 (D-Phe-Pip-Arg-pNA); 20-30
# In short: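 Human α-thrombin (0.1 unit/mL) preincubated with inhibitor for 3 min at room temperature in pH 7.4 buffer (30 mM HEPES, 145 mM NaCl, 5 mM KCl, 1 mg/mL PEG-8000). […] Absorbance change at 405 nm followed kinetically. Values are means of at least triplicate determinations.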
Compound,IC50 (Prothrombin [2]) [µM],also measured
CC(C)C[C@H](NC(=O)[C@H](Cc1ccccc1)NC(=O)CCCN=C(N)N)C(=O)N[C@@H](CC1CCCCC1)[C@@H](O)c1nccs1,,IC50 (Coagulation factor X): 6 µM; IC50 (Plasminogen [1]): 143 µM
CN[C@H](Cc1ccccc1)C(=O)N1CCC[C@H]1C(=O)N[C@H](C=O)CCCN=C(N)N,,IC50 (Serine protease 1): 0.008 µM; IC50 (Coagulation factor X): 4 µM; IC50 (Prothrombin [3]): 0.008 µM; IC50 (Plasminogen [4]): 0.23 µM
COC(=O)[C@H](Cc1ccccc1)NC(=O)[C@H](CC(C)C)NC(=O)[C@H](Cc1ccccc1)NC(=O)CCCCNC(=N)N,154,
COC(=O)C(O)[C@H](CCCCN)NC(=O)[C@@H]1CCCN1C(=O)[C@H](N)Cc1ccccc1 (some centres undefined),,IC50 (Prothrombin [5]): 30 µM
COC(=O)[C@H](Cc1ccccc1)NC(=O)[C@H](CC(C)C)NC(=O)[C@H](Cc1ccccc1)NC(=O)CCCCCNC(=N)N,> 200,
COC(=O)[C@H](Cc1ccccc1)NC(=O)[C@H](CC(C)C)NC(=O)[C@H](Cc1ccccc1)NC(=O)CCCN (H-[GABA]FLF-OMe),> 300,
COC(=O)[C@H](Cc1ccccc1)NC(=O)[C@H](CC(C)C)NC(=O)[C@H](Cc1ccccc1)NC(=O)CCCCCCN (H-[Ahp]FLF-OMe),330,
COC(=O)[C@H](Cc1ccccc1)NC(=O)[C@H](CC(C)C)NC(=O)[C@@H](N)Cc1ccccc1 (H-Phe-Leu-Phe-OMe),> 333,
CC(C)C[C@H](NC(=O)[C@@H](N)Cc1ccccc1)C(=O)N[C@@H](CC1CCCCC1)[C@@H](O)c1nccs1,> 530,

# Now from value to molecule, other results behind:
IC50 (Prothrombin [2]) [µM],Compound,also measured
100,CC(C)C[C@H](NC(=O)[C@H](Cc1ccccc1)NC(=O)CCCCN)C(=O)N[C@H](CO)Cc1ccccc1 (H-[Ava]FL[Phe(ol)]),
1.41,COC(=O)[C@H](Cc1ccccc1)NC(=O)[C@H](CC(C)C)NC(=O)[C@H](Cc1ccccc1)NC(=O)CCCNC(=N)N,
7.5,CC(C)C[C@H](NC(=O)[C@H](Cc1ccccc1)NC(=O)CCCCCN)C(=O)N[C@@H](CC1CCCCC1)[C@@H](O)c1nccs1,
17.6,COC(=O)C(O)[C@H](CCCCN)NC(=O)[C@@H]1CCCN1C(=O)[C@@H](Cc1ccccc1)NC(=O)CCCCCN (some centres undefined),
57.1,COC(=O)[C@H](Cc1ccccc1)NC(=O)[C@H](CC(C)C)NC(=O)[C@H](Cc1ccccc1)NC(=O)CCCCN (H-[Ava]FLF-OMe),
80,COC(=O)[C@H](Cc1ccccc1)NC(=O)[C@H](CC(C)C)NC(=O)[C@H](Cc1ccccc1)NC(=O)CCCCCN (H-[Ahx]FLF-OMe),
